Reference: ChEMBL document CHEMBL1158053, “Polyoxygenated sterols from the Formosan soft coral Sinularia gibberosa” (J Nat Prod, 2006)
Values after ≈ are worked out from the molar mass of the structure shown. Active and inactive are the calls of the source. No cut-off for these calls is given here.

Tests used:
MDA-MB-231 = assay: Cytotoxicity against human MDA-MB-231 cells by MTT assay; assay type: functional, cell-based
Method in brief: (§1)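 ATCC-sourced tumour lines (HepG2, MCF7, MDA-MB-231, A-549) were tested with the MTT colorimetric method.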

A549 = assay: Cytotoxicity against human A549 cells by MTT assay; assay type: functional, cell-based; method in brief: as §1
RAW264.7 [1] = assay: Antiinflammatory activity against LPS-stimulated mouse RAW264.7 cells assessed as inhibition of iNOS expression at 10 uM after 16 hrs by immunoblot analysis relative to control; assay type: functional
Method in brief: (§2)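 RAW 264.7 murine macrophages (ATCC TIB-71) grown in DMEM with 10% heat-inactivated FBS, 37 °C, 5% CO2. Cells activated with E. coli LPS (0.01 µg/mL) for 16 h with or without compound. Lysates were loaded at equal protein and analysed by SDS-PAGE and Western blot. Antibodies were anti-iNOS and anti-COX-2 (1:1000, 180 min), with β-actin reprobe as loading control. ECL detection. Intensity expressed relative to LPS-only group (100%); mean ± SD, n = 3.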

RAW264.7 [2] = assay: Antiinflammatory activity against LPS-stimulated mouse RAW264.7 cells assessed as inhibition of COX2 expression at 10 uM after 16 hrs by immunoblot analysis relative to control; assay type: functional; method in brief: as §2
RAW264.7 [3] = assay: Cytotoxicity against mouse RAW264.7 cells assessed as cell survival at 10 uM by trypan blue staining; assay type: cell-based; conditions: raw264.7, 10 µM
Method in brief: (§3)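 RAW 264.7 macrophages (DMEM, 10% heat-inactivated FBS, 37 °C, 5% CO2) were exposed to compound at 10 or 100 µM alongside the LPS-activation protocol. Viability was scored by trypan blue staining.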

[4] = Cytotoxicity against human Hep G2 cells by MTT assay; assay type: functional, cell-based; conditions: HepG2; method in brief: as §1
MCF7 = assay: Cytotoxicity against human MCF7 cells by MTT assay; assay type: functional, cell-based; method in brief: as §1
RAW264.7 [5] = assay: Cytotoxicity against mouse RAW264.7 cells assessed as cell loss at 100 uM by trypan blue staining; assay type: cell-based; conditions: raw264.7, 100 µM; method in brief: as §3
RAW264.7 [6] = assay: Cytotoxicity against mouse RAW264.7 cells assessed as decrease in beta-actin at 100 uM by trypan blue staining; assay type: cell-based; conditions: raw264.7, 100 µM

Row | SMILES | IC50 (MDA-MB-231) [µg/mL] | IC50 (A549) [µg/mL] | Activity (RAW264.7 [1]) | Activity (RAW264.7 [2]) | Activity (RAW264.7 [3]) | IC50 [4] [µg/mL] | IC50 (MCF7) [µg/mL] | Activity (RAW264.7 [5]) [%] | Activity (RAW264.7 [6])
1 | C=C(CC[C@@H](C)[C@H]1CC[C@H]2[C@@H]3C[C@@H]4O[C@@]45C[C@@H](O)C[C@H](O)[C@]5(C)[C@H]3CC[C@]12C)C(C)C [GIBBEROEPOXYSTEROL] | 15.9 (≈ 36.9 µM) | 15.5 (≈ 36 µM) |  |  |  |  |  |  | 
2 | C=C(/C=C/[C@@H](C)[C@H]1CC[C@H]2[C@@H]3CC(=O)[C@]4(O)C[C@@H](O)C[C@H](O)[C@]4(C)[C@H]3CC[C@]12C)C(C)C [GIBBEROKETOSTEROL B] | > 30 | > 30 | inactive | inactive | Non-toxic | > 30 | > 30 |  | 
3 | C=C(/C=C/[C@@H](C)[C@H]1CC[C@H]2[C@@H]3CC(=O)[C@H]4C[C@@H](O)C[C@H](O)[C@]4(C)[C@H]3CC[C@]12C)C(C)C [GIBBEROKETOSTEROL C] | > 30 | > 30 |  |  |  | > 30 | > 30 |  | 
4 | C=C(CC[C@@H](C)[C@H]1CC[C@H]2[C@@H]3CC(=O)[C@]4(O)C[C@@H](O)C[C@H](O)[C@]4(C)[C@H]3CC[C@]12C)C(C)C [GIBBEROKETOSTEROL] | 14.4 (≈ 32.2 µM) | 14.5 (≈ 32.5 µM) | 44.5% | 68.3% | Non-toxic | 13 (≈ 29.1 µM) | 14.1 (≈ 31.6 µM) | 38.4 | Active
